# TAAR1 antagonist = antagonists of human TAAR1; AID 624466; CHO RD-HGA16 TAAR1, Fluo-8 calcium fluorescence, antagonist; inhibition, % at 3 µM; 360,000 compounds, 1.5% hits; Q96RJ0;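 active = inhibition above a per-plate cutoff, the mean inhibition of test compounds on that plate plus 3 SD, cut at about 49% in these data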
#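 Test system – hTAAR1-expressing CHO RD-HGA16 cells, Gα16-coupled · Reagent – β-PEA at EC80 concentration, post-compound challenge · Compound dosing – 3 µM, single point · Timing – 140 s kinetic read after compound, 140 s after agonist · Detection – Fluo-8 intracellular calcium dye fluorescence, real-time kinetic reads · Control set – DMSO and EC80 PEA controls · Repeats – n of 1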
# OX1R antag-1 = antagonists of human orexin 1 receptor (OX1R) | 330,000 compounds, 1.8% hits | inhibition, % at 6.6 µM | OX1R-expressing cells, FRET antagonist read-out | O43613; in the data active = inhibition mostly above about 38%, no sharp cut-off; inactive = mostly below about 40%
# Target sequence (O43613 whole entry, looked up): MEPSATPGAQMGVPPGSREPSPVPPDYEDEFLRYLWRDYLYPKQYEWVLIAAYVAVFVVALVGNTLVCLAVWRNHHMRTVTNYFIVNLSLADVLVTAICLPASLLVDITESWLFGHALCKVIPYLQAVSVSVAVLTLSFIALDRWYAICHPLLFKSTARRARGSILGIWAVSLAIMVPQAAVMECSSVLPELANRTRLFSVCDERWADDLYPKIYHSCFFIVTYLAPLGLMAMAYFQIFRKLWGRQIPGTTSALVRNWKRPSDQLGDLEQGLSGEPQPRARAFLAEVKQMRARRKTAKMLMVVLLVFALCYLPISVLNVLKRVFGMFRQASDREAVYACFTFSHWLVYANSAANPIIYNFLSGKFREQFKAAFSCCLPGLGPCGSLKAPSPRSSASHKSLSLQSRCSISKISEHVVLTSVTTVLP
# GPR7 antag = human neuropeptides B/W receptor 1 antagonism; P48145; GPR7-expressing cells, fluorescence antagonist assay; inhibition, % at 4.4 µM; 290,000 compounds, 1.1% hits; in the data active = inhibition above about 16%, passing the limit was not always enough;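 note: cells stimulated with the agonist NPW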
# CHO parental Ca = counter-screen for OX1R antagonists: effect in parental CHO cells; parental CHO-K1, ATP-induced calcium, Fluo-8 fluorescence; inhibition, % at 5.6 µM; 330,000 compounds, 0.63% hits; AID 463079;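 active = inhibition above that plate's mean sample inhibition plus 3 SD, cut at about 26% in these data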
#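 Assay system – parental CHO cells · Reagent – ATP stimulus · Detection – intracellular calcium via Fluo-8 no-wash fluorescent dye · Evaluation – percent inhibition of ATP-evoked calcium rise, normalized to controls · Controls – ATP wells versus no-ATP DMSO wells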
# OX1R antag-2 = blocks the human orexin 1 receptor. 330,000 compounds, 0.43% hits. inhibition, % at 5 µM. CHO/OX1R cells, Fluo-8 calcium fluorescence, orexin A. O43613. AID 434989;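 active = inhibition above its plate's threshold, mean inhibition of all tested compounds on the plate plus 3 SD, cut at about 37% in these data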
# TAAR1 agonist = agonists of human TAAR1 | Q96RJ0 | CHO RD-HGA16 TAAR1, Fluo-8 calcium fluorescence; vehicle wells 0%, saturating PEA agonist 100% | activation, % at 3 µM | 360,000 compounds, 0.99% hits;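 active = activation above the mean activation of all test compounds in the run plus 3 SD, cut at about 38% in these data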
#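 System: CHO RD-HGA16 cells carrying human TAAR1 plus Gα16; Incubation: 17-24 h seeding, 75 min 37 °C dye, 30 min RT; Measured by: Fluo-8 fluorescence, 5 s baseline then 140 s kinetic read; Control set: DMSO and PEA EC100; Replication: single well for each compound.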
# A number is an active result; 0 = inactive; - = not tested or not shown. Most compounds without a hit are left out; they make up all but 4.5% or so of the library.
SMILES,TAAR1 antagonist,OX1R antag-1,GPR7 antag,CHO parental Ca,OX1R antag-2,TAAR1 agonist
CNc1cncc(-c2ccoc2)n1,0,-,-,-,-,0
O=C(CCl)N(CCCNC(=O)C(F)(F)F)c1ccc([N+](=O)[O-])cc1,0,0,0,0,0,0
O=C(Nc1ccccc1N1CCOCC1)c1ccc([N+](=O)[O-])s1,0,31,-,0,0,0
O=C(NCCc1ccccc1)C(=O)NCC1OCCCN1S(=O)(=O)c1cc(F)ccc1F (configuration not stated),0,0,0,0,0,40.2
Cc1ccc(NC(=O)CSc2ncn[nH]2)c([N+](=O)[O-])c1,0,0,-,0,0,0
Cc1ccccc1Cn1c(C)c(C(=O)NCCC#N)sc1=O,0,-,-,-,-,0
CCCN1C(=O)c2n[nH]c(C)c2C1c1ccc(Br)cc1 (configuration not stated),0,-,-,-,-,0
COc1cc2ccccc2cc1C(=O)Nc1ccc(Cc2ccncc2)cc1,0,0,0,38,45,0
O=C(C1CN(C(=O)c2cc3ccccc3o2)c2ccccc2O1)N1CCCCC1 (configuration not stated),0,-,-,-,-,0
COCCNc1nnc(SCC(=O)NNC(=O)c2ccc([N+](=O)[O-])cc2)s1,0,59,-,0,0,0
Nc1cc2ccccc2cc1NS(=O)(=O)N1CCCCC1,0,-,-,-,-,0
Cc1ccc(OCC(COCc2ccccc2)NC(C)C)cc1 (configuration not stated),0,0,-,0,0,0
COc1ccccc1N1CCN(C(=O)/C=C/c2cccs2)CC1,0,0,0,0,0,0
CCC1(c2ccccc2)NC(=O)N(CC(=O)NCCN2C(=O)S/C(=C\c3cccnc3)C2=O)C1=O (configuration not stated),0,57,-,0,0,0
COc1ccc(Cl)cc1Nc1nc(NCCO)nc(N2CCCC2)n1,0,0,0,0,0,0
O=C(C#Cc1ccccc1)c1cccc([N+](=O)[O-])c1,0,0,0,36.3,0,0
Cc1ccc(N(C)S(=O)(=O)c2cccc(C(=O)OCC(=O)c3c(N)n(C)c(=O)n(C)c3=O)c2)cc1,66,0,-,0,0,0
O=C(COc1ccccc1Cl)c1ccc2c(c1)CCCC2,0,0,0,28,0,0
COc1ccc(-c2cc(NC=O)c3ncc(-c4cccc(OC)c4)n3c2)cc1,59,-,-,-,-,0
Cc1c(NC(=O)/C(C#N)=C/c2ccc(-c3ccccc3Cl)o2)c(=O)n(-c2ccccc2)n1C,0,75,0,0,0,0
Cc1cccn2c(=O)c3cc(C(=O)NCCc4ccccc4)c(=N)n(CCCn4ccnc4)c3nc12,0,58.7,0,0,0,0
C/C=C/c1cnc2c(c1)C(=O)N([C@H](C)CO)C[C@H](C)[C@@H](CN(C)C(=O)CN1CCOCC1)O2,0,-,-,-,-,0
O=C(/C=C/c1ccc(Br)cc1)c1ccc(NC2=NCCCS2)cc1,0,0,51.6,0,0,0
O=c1[nH]c2cc([N+](=O)[O-])c([N+](=O)[O-])cc2[nH]c1=O,0,56,0,0,0,0
O=C(COc1ccc2ccccc2c1)Nc1ccc(Cc2ccncc2)cc1,0,0,0,0,59,0
SMILES,TAAR1 antagonist,OX1R antag-1,GPR7 antag,CHO parental Ca,OX1R antag-2,TAAR1 agonist
CCCC[C@@H]1CNC(=O)C(=O)N1CCCC,0,-,-,-,-,0
N/C(=N\OC(=O)CCCCCN1C(=O)c2ccccc2C1=O)c1ccccc1,0,61.9,0,0,0,0
O=[n+]1c2c(n([O-])c3cc(F)c(N4CCCC4)cc31)CCCC2,0,52,0,0,0,0
CCOc1ccccc1NS(=O)(=O)c1cccc2nsnc12,0,0,0,0,0,0
NS(=O)(=O)c1ccc(CCNC(=O)COC(=O)c2ccc([N+](=O)[O-])o2)cc1,0,43.7,-,0,0,0
Cn1cnc2ccc([N+](=O)[O-])cc2c1=O,0,75.1,0,0,0,0
CC1(C(=O)NS(=O)(=O)C2CC2)CCCN(C(=O)c2cccs2)C1 (configuration not stated),0,-,-,-,-,0
Cc1ccc(S(=O)(=O)N2c3ccccc3-c3c(ssc3=S)C2(C)C)cc1,0,88,0,0,42,0
COc1ccc(/C=C2\SC(=S)N(CCC(=O)NC3CCCC3)C2=O)cc1OC,0,0,0,0,0,0
CCCN(S(=O)(=O)c1ccccc1F)S(=O)(=O)c1ccccc1Br,0,68,0,0,0,0
Cc1nc2c(C(=O)NCc3ccccc3Cl)c[nH]n2c(=O)c1Cl,0,0,0,0,0,0
COc1cc(C(C)=O)ccc1OCC(O)CN1CCN(S(=O)(=O)c2ccccc2)CC1 (configuration not stated),0,0,0,0,0,0
Fc1ccc(CNCc2ccccc2Cl)cc1,0,0,19.1,0,0,0
O=[N+]([O-])c1cccnc1S(=O)(=O)c1ccccc1,0,0,0,0,0,0
O=C(/C=C/c1ccccc1)NC(=S)NNC(=O)Cc1cccs1,0,0,0,0,0,53
CCN=C1SC(C(=O)Nc2cc(Cl)cc(Cl)c2)CC(=O)N1CC (configuration not stated),0,0,0,0,0,0
COC(=O)c1sccc1NC(=O)Nc1cccc(C)c1,0,0,0,0,0,0
O=C(CCN1C(=O)c2ccc([N+](=O)[O-])cc2C1=O)Nc1ccc(O)cc1C(=O)O,0,55.9,0,0,0,0
NNc1nc2c(Cl)ccc(Cl)c2s1,0,0,0,0,0,39
CCOc1cc(N2CCOCC2)c(OCC)cc1NC(=O)C(NC(=O)c1c(F)cccc1F)C(C)C (configuration not stated),0,-,-,-,-,0
CCN(C(=O)Cn1cnc2cc([N+](=O)[O-])ccc2c1=O)C1CCS(=O)(=O)C1 (configuration not stated),0,63,0,0,0,0
CC(=O)Nc1cccc(C(=O)/C=C/c2ccc(/C=C/C(=O)c3cccc(NC(C)=O)c3)cc2)c1,0,0,0,0,0,0
O=C(C1CCC1)N1CCc2cc(S(=O)(=O)NCCN3CCN(c4ccccc4F)CC3)ccc21,0,0,0,51.5,0,0
CN1CCN(NC(=O)Nc2ccc(F)cc2)CC1,0,-,0,-,-,0
COC(=O)c1cc2c(c3c4cc(C)ccc4n(S(=O)(=O)c4ccc(OC)cc4)c13)C(=O)N(Cc1ccccc1OC)C2,0,-,-,-,-,0
Cc1cc(NC(=O)NCc2ccco2)ccc1NC(=O)NCc1ccco1,0,-,-,-,-,0
Cc1cccc(NC(=O)C(=O)NNC(=O)c2ccc(C(C)(C)C)cc2)c1,0,0,0,94,95,0
O=C(NCc1cccnc1)c1csc([C@@H]2C[C@H](O)[C@@H](CO)O2)n1,0,-,-,-,-,0
